Assay results gathered from unrelated publications.
Compare with care: the assays were run in different laboratories.
Target: Kappa-type opioid receptor (OPRK1, Homo sapiens, UniProt P41145)

SMILES	observed	action	method	quantity	result
CCCCN1CCC(COC(=O)c2ccc(N)c(OCF)c2)CC1	cell-free assay		radioligand	Ki	> 10 µM
O[C@@H]1[C@H](O)[C@@H]2C[C@@H]2[C@H]1n1cnc2c(NCCc3ccccc3)nc(C#Cc3ccccc3)nc21	cell-free assay			Ki	> 10 µM
OCCCN1CC[C@@H]2C[C@H]1c1cc(-c3ccc(C(F)(F)F)cc3)ccc12	ligand displacement		radioligand	Ki	7.09 µM
CNC(=O)[C@@]12C[C@@H]1[C@@H](n1cnc3c(NC)cc(C#Cc4ccc(Cl)s4)nc31)[C@H](O)[C@@H]2O	cell-free assay			Ki	> 10 µM
CCOCc1nc(O)c(-c2nnc(Cc3ccc(Cl)cn3)o2)c(O)c1-c1c(OC)cccc1OC	ligand displacement		radioligand	IC50	> 30 µM
Cc1nccc2c1c(=O)n(C)c1cc(OC[C@@H](N)CC(C)C)c(C#N)cc21	cell-free assay			IC50	29 µM
Cc1ccc(C(=O)NCC2CCN(Cc3ccc(C(C)C)cc3)CC2)cc1	cell-free assay			Ki	> 10 µM
O=C(c1ccccn1)N(Cc1cccs1)C1(C(=O)NC2CCCCC2)CCCCC1	β-arrestin recruitment	agonist		EC50	110 nM
O[C@@H]1[C@H](O)[C@@H]2C[C@@H]2[C@H]1n1cnc2c(NCc3cccc(Cl)c3)ncnc21	cell-free assay			Ki	> 10 µM
Clc1ccc(CSc2nnc(-c3ccccn3)n2Cc2cccs2)cc1Cl	β-arrestin recruitment	agonist	imaging	EC50	390 nM
Cc1cc(C)nc(C(=O)NC[C@@H]2CCCN(Cc3ccc(F)c(F)c3)C2)c1	cell-free assay			Ki	6.46 µM
OC[C@@]12C[C@@H]1[C@@H](n1cnc3c(NC(C4CCCC4)C4CCCC4)nc(Cl)nc31)[C@H](O)[C@@H]2O	cell-free assay		radioligand	Ki	0.11 µM
